Several values for one entry are separate records, joined by “and”; a condition that tells them apart may be missing. Equal entries are not always repeated.
Experiments:
Assay type in all cases: functional
Mus musculus [1] = species: Mus musculus; assay: In vitro bone-resorbing activity was examined in fetal mouse calvaria prelabeled with 45Ca at 12 nM concentration
In short: (§1)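 Paired half fetal mouse calvaria, split along the midsagittal suture, were precultured 24 h at 37 °C under 5% CO₂ in air in BGJ medium containing 1 mg/mL bovine serum albumin. Halves were then moved to fresh medium with or without derivative for 6 more days. Bones were digested overnight in HCl, and ⁴⁵Ca in the medium and bone was counted. ⁴⁵Ca release % = medium/(medium+bone)×100, reported as treated/control ratio. Student's t test.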

Mus musculus [2] = species: Mus musculus; assay: In vitro bone-resorbing activity was examined in fetal mouse calvaria prelabeled with 45Ca at 1.2 nM concentration; in short: as §1
Mus musculus [3] = species: Mus musculus; assay: In vitro bone-resorbing activity was examined in fetal mouse calvaria prelabeled with 45Ca at 120 nM concentration; in short: as §1
Mus musculus [4] = species: Mus musculus; assay: In vitro bone-reabsorbing activity was examined in fetal mouse calvaria prelabeled with 45 Ca at 120 nM concentration, Ca release; in short: as §1
Mus musculus [5] = species: Mus musculus; assay: In vitro bone-reabsorbing activity was examined in fetal mouse calvaria prelabeled with 45 Ca at 1.2 nM concentration, Ca release; in short: as §1
Mus musculus [6] = species: Mus musculus; assay: In vitro bone-reabsorbing activity was examined in fetal mouse calvaria prelabeled with 45 Ca at 12 nM concentration, Ca release; in short: as §1

| SMILES | T/C (Mus musculus [1]) | T/C (Mus musculus [2]) | T/C (Mus musculus [3]) | T/C (Mus musculus [4]) | T/C (Mus musculus [5]) | T/C (Mus musculus [6]) |
| --- | --- | --- | --- | --- | --- | --- |
| C[C@H](CCCC(C)(C)O)C1CCC2/C(=C/c3occ4c3CC(O)CC4)CCCC21C (stereo partly drawn) | 1.63 | 1.05 and 0.98 | 2.64 | – | – | – |
| C=C1CC[C@H](O)C/C1=C/C=C1\CCC[C@]2(C)[C@@H]([C@H](C)CCCC(C)(C)O)CC[C@@H]12 [CALCIFEDIOL ANHYDROUS] | – | – | – | 1.74 | 1 | 1.33 |
| C[C@H](CCCC(C)(C)O)C1CCC2/C(=C/C3OOCC4=C3C[C@@H](O)CC4)CCCC21C (stereo partly drawn) | – | – | – | 2.43 | – | 1.61 |
